Assay results collected from several papers.
Each line is one published result; the experiments were not run side by side.
Technique: competition with immobilised ligand
RPS6KA1 C-terminal kinase domain: Ribosomal protein S6 kinase alpha-1, C-terminal kinase domain (RPS6KA1, Homo sapiens, UniProt Q15418)
RPS6KA1 N-terminal kinase domain: Ribosomal protein S6 kinase alpha-1, N-terminal kinase domain (RPS6KA1, Homo sapiens, UniProt Q15418)

| Structure (SMILES) | target | read-out | tested at | remaining binding |
| --- | --- | --- | --- | --- |
| C=CC(=O)N1CCC(C(=O)NCC(=O)N2CCN(c3nc(-c4cnc(N)nc4C(F)F)nc(N4CCOCC4)n3)CC2)CC1 | RPS6KA1 C-terminal kinase domain | binding | 1 µM | 100% |
| O=C(Nc1c[nH]nc1C(=O)NC1CCNCC1)c1cc(F)cc(F)c1 | RPS6KA1 C-terminal kinase domain | binding | 1 µM | 100% |
| Cc1cnc(Nc2ccc(C(=O)N3CCC(N4CCCC4)CC3)cc2)nc1-c1cc2ccccc2s1 | RPS6KA1 C-terminal kinase domain | binding | 1 µM | 74% |
| CN(C)c1nccc(-c2cnn3ncccc23)n1 | RPS6KA1 C-terminal kinase domain | binding | 1 µM | 100% |
| O=C(NCCCN1CCOCC1)c1ccc(Nc2nccc(-c3cc4ccccc4s3)n2)cc1 | RPS6KA1 C-terminal kinase domain | binding | 1 µM | 54% |
| O=C(NCc1ncc(C(F)(F)F)cc1Cl)c1ccc2c(c1)C1(CCS(=O)(=O)CC1)[C@H](C1CC1)N2S(=O)(=O)c1ccc(F)cc1 | RPS6KA1 N-terminal kinase domain | cell-free assay | 1 µM | 100% |
| C[C@@H](c1ccc(-n2cnc3c(N)ncnc32)cc1)N1CCc2nn(C)c(Cc3ccccc3)c2C1=O | RPS6KA1 C-terminal kinase domain | binding | 0.1 µM | 100% |
| COc1cnc(Nc2cccc(S(N)(=O)=O)c2)nc1N1CCN(c2ccccc2)CC1 | RPS6KA1 C-terminal kinase domain | binding | 1 µM | 83% |
| COc1ccnn2ncc(-c3ccnc(N(C)C)n3)c12 | RPS6KA1 N-terminal kinase domain | binding | 1 µM | 100% |
| CNC(=O)[C@@H]1CC[C@@H](n2c(-c3ccc4cnccc4c3)nc3ccc(C(=O)NCc4cccc(C(N)=O)c4)cc32)C1 | RPS6KA1 N-terminal kinase domain | binding | 1 µM | 100% |
| C[C@@H]1CCN(c2nccc(-c3cnn4ncccc34)n2)C1 | RPS6KA1 C-terminal kinase domain | binding | 1 µM | 47% |
| O=C(NCCCN1CCOCC1)c1ccc(Nc2ncc(Cl)c(-c3ccc(Cl)s3)n2)cc1 | RPS6KA1 C-terminal kinase domain | binding | 1 µM | 72% |
| O=C(NCCCC1CCCCC1)c1ccc(CNC(=O)c2cnn(-c3ccccc3)c2C(F)(F)F)cc1 | RPS6KA1 N-terminal kinase domain | cell-free assay | 0.1 µM | 100% |
| F[C@@H]1CCN(c2nccc(-c3cnn4ncccc34)n2)C1 | RPS6KA1 N-terminal kinase domain | binding | 1 µM | 100% |
| CCN1CCN(Cc2ccc(C(=O)Nc3ccc(C)c(Oc4ccc5c(c4)CC(=O)N5)c3)cc2C(F)(F)F)CC1 | RPS6KA1 C-terminal kinase domain | binding | 1 µM | 95% |
| c1cncc(-c2cccc(Nc3nccc(NC4CCCCC4)n3)c2)c1 | RPS6KA1 C-terminal kinase domain | binding | 10 µM | 99% |
| CC(C)CC(=O)N1CCc2nc(-c3ccc(Br)cc3)nc(N(C)Cc3ccccc3)c2C1 | RPS6KA1 N-terminal kinase domain | cell-free assay | 0.1 µM | 93% |

| Structure (SMILES) | target | read-out | tested at | remaining binding |
| --- | --- | --- | --- | --- |
| O=C(c1ccc(Nc2ncc(Cl)c(-c3ccc(Cl)s3)n2)cc1)N1CCC(N2CCCC2)CC1 | RPS6KA1 N-terminal kinase domain | binding | 1 µM | 53% |
| COc1cnc(Nc2cccc(S(N)(=O)=O)c2)nc1N1CCN(c2ccccc2)C(=O)C1 | RPS6KA1 N-terminal kinase domain | binding | 1 µM | 100% |
| N[C@@H]1CCN(c2nccc(-c3cnn4ncccc34)n2)C1 | RPS6KA1 N-terminal kinase domain | binding | 1 µM | 100% |
| Nc1ncc2c(n1)-c1c([nH]c3ccc(C#CC4CC4)cc13)CCCC2 | RPS6KA1 N-terminal kinase domain | binding | 1 µM | 90% |
| COc1ncc2cc3ccccc3nc2c1C#N | RPS6KA1 N-terminal kinase domain | cell-free assay | 5 µM | 91% |
| O=C(NCC1CCOCC1)c1n[nH]cc1NC(=O)c1c(F)cccc1F | RPS6KA1 C-terminal kinase domain | binding | 1 µM | 93% |
| COc1cc(-c2cn(C3CCc4c(F)cccc4N(CC(F)(F)F)C3=O)nn2)ccc1-n1cnc(C)c1 (stereo not drawn) | RPS6KA1 C-terminal kinase domain | cell-free assay | 1 µM | 100% |
| CN(CCCC(F)(F)F)c1nccc(-c2cnn3ncccc23)n1 | RPS6KA1 C-terminal kinase domain | binding | 1 µM | 100% |
| O=C(N1CCS(=O)(=O)CC1)N1C[C@H](c2ccc(OC(F)(F)F)cc2)C[C@H](c2nc(C3CC3)no2)C1 | RPS6KA1 C-terminal kinase domain | cell-free assay | 1 µM | 100% |
| O=C(c1ccc(Nc2nccc(-c3cc4ccccc4s3)n2)cc1)N1CCC(N2CCCC2)CC1 | RPS6KA1 C-terminal kinase domain | binding | 1 µM | 60% |
| CCC(=N\O)/C(C)=C/c1ccc(F)cc1 | RPS6KA1 N-terminal kinase domain | cell-free assay | 1 µM | 100% |
| CN(c1nccc(-c2cnn3ncccc23)n1)C1CC1 | RPS6KA1 C-terminal kinase domain | binding | 1 µM | 100% |
| CC(=O)c1c(NS(C)(=O)=O)c2cc(-c3ccc(Cl)cc3)c(-c3ccc(Cl)cc3Cl)nc2n(C)c1=O | RPS6KA1 C-terminal kinase domain | cell-free assay | 1 µM | 88% |
| FC(F)(F)Oc1cccc(-c2cnc3ccc(-c4ccncc4)nn23)c1 | RPS6KA1 C-terminal kinase domain | binding | 5 µM | 41% |
| O=C(c1ccc(Nc2ncc(Cl)c(-c3cc4ccccc4s3)n2)cc1)N1CCC(N2CCCC2)CC1 | RPS6KA1 C-terminal kinase domain | binding | 1 µM | 82% |
| CO[C@@H](C)c1c(Nc2ccc([C@H](N(C)C(=O)C3CCS(=O)(=O)CC3)C(F)(F)F)cc2)cnc2cc(Cl)nn12 | RPS6KA1 C-terminal kinase domain | cell-free assay | 1 µM | 91% |
